# Source: PubChem BioAssay
# Shown is part of a subset that was picked to be rich in hits.
# T cruzi intra: intracellular Trypanosoma cruzi inhibition. activity score (inhibition), % at 5.01 µM. AID 651903. intracellular Trypanosoma cruzi in host cells, plate reader. 4.9% of 22,000 active; in the data active means activity score above about 55%; inconclusive means no clear call, values can overlap the other calls;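 further: parasites and compound incubated about four days before reading; 0% = median of neutral control wells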
# A1 apoptosis 2: compounds inhibiting A1, read as caspase activation; 24,000 tested, under 10 active; MEF A1-2A-BIM cells, caspase-Glo luminescence, 3 h; percent of clofoctol response, DMSO zero; AID 2465; caspase activation, % (concentration not given with the values); in the data active means caspase activation above about 5.9%; inconclusive means no clear call, values can overlap the other calls; inactive means below about 2.2%
#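 Material: A1-2A-BIM-expressing MEF cells. Buffer or medium: RPMI-1640 plus 10% FBS. Incubation: cells settled overnight, compound exposure 3 h at 37 °C, 5% CO2. Signal: Caspase-Glo 3/7 luminescence, 1 h at room temperature.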
# INS-1E ATP HTS: rescue of cytokine-induced death in INS-1E beta cells; protection from cytokine-induced ATP loss, % at 10 µM; 0.1% of 20,000 active; INS-1E cytokine-induced death, ATP luminescence, 48 h; normalised: neutral wells 0, positive control 100; AID 488910;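 active means mean replicate protection from cytokine-induced ATP loss at least 50% and at least 75% of replicates each reaching 50%; inconclusive means meets only one of the two criteria, mean or replicate share; inactive means fails both the mean and replicate share criteria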
#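 Test system: INS-1E rat cells | Quantity: 8000 cells per well | Medium: Phenol-red-free RPMI with 5% fetal bovine serum | Reagent: Cytokine cocktail of IFN-γ, TNF-α and IL-1β | Doses: One compound concentration, pin transfer | Timing: 48 h co-treatment, 10 min post-lysis read | Technique: Luminescent ATP assay (CellTiter-Glo)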
# An asterisk follows results filed as active; ? = inconclusive; nt = no result given.
SMILES,T cruzi intra,A1 apoptosis 2,INS-1E ATP HTS
O=C(CCCCC(=O)N/N=C\c1ccc2c(c1)Cc1ccccc1-2)NO,16.8,nt,94.2*
COc1ccc(NC(=O)N(C)C[C@@H]2Oc3ncc(-c4cccc(C(F)(F)F)c4)cc3C(=O)N([C@H](C)CO)C[C@@H]2C)cc1,59.4*,-0.8,nt
Cc1noc(C)c1NC(=O)N(C)C[C@@H]1Oc2c(NS(=O)(=O)c3ccccc3)cccc2C(=O)N([C@H](C)CO)C[C@@H]1C,-10.9,nt,7.0
CNC[C@@H]1OCCCC[C@@H](C)Oc2ccc(NC(=O)NC(C)C)cc2C(=O)N([C@H](C)CO)C[C@@H]1C,-63.1,-1.1,4.6
C[C@@H]1CN([C@@H](C)CO)C(=O)c2cccc(NC(=O)C3CCCCC3)c2O[C@@H]1CN(C)Cc1ccc(Oc2ccccc2)cc1,16.9,nt,-65.3
COc1ccc(NC(=O)N(C)C[C@H]2Oc3ccc(NS(=O)(=O)c4ccc(C)cc4)cc3C(=O)N([C@H](C)CO)C[C@@H]2C)cc1,-2.7,1.2,4.2
C[C@@H]1CN([C@@H](C)CO)C(=O)c2cccc(NC(=O)Nc3ccc(C(F)(F)F)cc3)c2O[C@@H]1CN(C)S(=O)(=O)c1ccc(Cl)cc1,70.1*,-0.1,-107.2
C[C@H]1CN([C@@H](C)CO)C(=O)Cc2cc(NC(=O)Nc3ccc(C(F)(F)F)cc3)ccc2O[C@H]1CN(C)Cc1ccc2c(c1)OCO2,59.7*,nt,-23.9
CNC[C@@H]1Oc2ccc(NC(=O)NC(C)C)cc2CC(=O)N([C@H](C)CO)C[C@H]1C,-26.1,-0.1,0.5
C[C@H]1CN([C@@H](C)CO)C(=O)Cc2cc(NC(=O)Nc3ccc4c(c3)OCO4)ccc2O[C@H]1CN(C)Cc1ccc(C(F)(F)F)cc1,67.7*,nt,-32.1
C[C@@H]1CN([C@H](C)CO)C(=O)Cc2cc(NS(=O)(=O)c3ccccc3)ccc2O[C@@H]1CN(C)S(=O)(=O)c1ccc(Cl)cc1,68.2*,nt,0.5
Cc1cc(C(=O)Nc2cccc3c2O[C@@H](CN(C)C(=O)Nc2ccccc2)[C@@H](C)CN([C@H](C)CO)C3=O)n(C)n1,60.7*,-1.3,4.5
C[C@@H]1CN([C@@H](C)CO)C(=O)c2cccc(NC(=O)c3ccc(-c4nccs4)cc3)c2O[C@@H]1CN(C)Cc1ccc(C(=O)Nc2ccccc2N)cc1,74.6*,-0.4,?
Cc1noc(C)c1NC(=O)Nc1ccc2c(c1)C(=O)N([C@H](C)CO)C[C@H](C)[C@H](CN(C)Cc1ccc(C(=O)O)cc1)O2,-7.7,-0.3,2.8
COc1ccc(NC(=O)Nc2cccc3c2O[C@H](CN(C)Cc2ccc(C(=O)Nc4ccccc4N)cc2)[C@H](C)CN([C@@H](C)CO)C3=O)cc1,45.5,nt,2.4
COc1ccc([Si](C)(C)[C@@H]2[C@@H](CCO)O[C@]3(C(=O)N(c4ccccc4)c4ccccc43)[C@H]2C)cc1,nt,0.1,nt
CNC[C@H]1Oc2ccc(NC(=O)Nc3c(C)noc3C)cc2CC(=O)N([C@H](C)CO)C[C@H]1C,-9.1,0.7,3.7
C[C@@H]1CN([C@@H](C)CO)C(=O)c2cc(NC(=O)Nc3ccc(C(F)(F)F)cc3)ccc2O[C@@H](C)CCCCO[C@@H]1CN(C)C(=O)C1CCCCC1,nt,-0.7,nt
C[C@@H]1CN([C@H](C)CO)C(=O)c2cc(NS(=O)(=O)c3cn(C)cn3)ccc2O[C@@H]1CN(C)Cc1ccc(Cl)c(Cl)c1,5.8,nt,-4.6
C[C@@H]1CN([C@@H](C)CO)C(=O)c2cc(NC(=O)Nc3ccc(C(F)(F)F)cc3)ccc2O[C@H]1CN(C)S(=O)(=O)c1cccs1,70.6*,-0.1,-13.9
C[C@@H]1CN([C@@H](C)CO)C(=O)Cc2cc(NC(=O)Nc3ccc(C(F)(F)F)cc3)ccc2O[C@@H]1CN(C)S(=O)(=O)c1cccs1,72.8*,0.8,-20.2
CC(C)NC(=O)Nc1ccc2c(c1)C(=O)N([C@@H](C)CO)C[C@@H](C)[C@H](CN(C)C(=O)Cc1ccccc1)OCCCC[C@@H](C)O2,nt,-0.9,nt
COc1ccc(NC(=O)Nc2cccc3c2O[C@H](CN(C)Cc2ccc(C(F)(F)F)cc2)[C@@H](C)CN([C@H](C)CO)C3=O)cc1,-3.0,nt,-13.2
C[C@H](CO)N1C[C@H](C)[C@H](CN(C)C(=O)Nc2ccc(C(F)(F)F)cc2)Oc2ccc(NC(=O)Nc3cccc4ccccc34)cc2CC1=O,9.1,0.2,-19.5
C[C@@H]1CN([C@@H](C)CO)C(=O)c2cccc(NS(=O)(=O)c3cccs3)c2O[C@@H]1CN(C)C(=O)Nc1ccc2c(c1)OCO2,-0.2,nt,7.5
